Usually half-life stands for the time needed for the level to fall by half in the phase considered.

Data on one compound can be found in ChEMBL document CHEMBL1124747, “Properties of the nucleic acid photoaffinity labeling agent 3-azidoamsacrine” (J Med Chem, 1990).

For series [1], the system named is L5178Y. The series can be described thus: Relative mutation induction for L5178Y cells was evaluated at dose 0.005 mg/mL in dark condition (expt-II). It counts as functional, Mus musculus. The method, boiled down:
(§1)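 L5178Y suspension cells (3 × 10^6/mL, 5% CO2, 37 °C, shaking) exposed 20 h without activating enzyme; light arm irradiated 6.5 min (Hg lamp, <340 nm filtered). Cells washed, grown 24 h more and kept at 3 × 10^5/mL. Viability from 200 cells in soft agar; TFT (0.1 mg/mL) resistant colonies from 10^6 cells in triplicate dishes, counted at 10 days.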

For series [2], the system named is L5178Y. The series can be described thus: Relative toxicity against mammalian L5178Y cells at dose 0.005 mg/mL in dark condition (expt-II). It counts as functional, Mus musculus. An outline of the steps:
(§2)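 L5178Y mouse cells in suspension, 3 × 10^6 cells/mL, were exposed for 20 h at 37 °C in a shaker at 150 rpm under 5% CO2, without an activating enzyme. Light arms were irradiated for 6.5 min with a medium-pressure Hg lamp filtered to remove light below 340 nm; dark arms were not. Toxicity was taken as the Coulter-counted density of treated cells versus solvent control.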

The nature of series [3]: Ability to block cleavage of G/GNCC site in Restriction endonuclease Sau961 with the test compound/DNA ratio 1:8(no. of sites=15); - = no activation. The method, boiled down: (§3)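 pBR322 plasmid mixed with drug at 0.015, 0.12 or 0.48 mM (drug:DNA 1:8, 1:1 or 4:1), equilibrated on ice 30 min in the dark in 5 mM potassium phosphate pH 5.5, then irradiated 1 h with a medium-pressure Hg lamp (<340 nm filtered); dark set kept as control. Digested overnight with 10× excess enzyme plus DTT; fragments resolved on 1.2% agarose in TBE.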

A short description of series [4]: Ability to block cleavage of G/GNCC site in Restriction endonuclease Sau961 with the test compound/DNA ratio 1(no. of sites=15); - = no activation. The method, boiled down:
as §3

The subject of series [5] is L5178Y. The series can be described thus: Mutation frequency for L5178Y cells was evaluated at dose 0.005 mg/mL in dark condition (expt-II). It counts as functional, Mus musculus. An outline of the steps:
as §1

The nature of series [6]: Half-life was evaluated in water in the presence of light. It counts as ADME.
Series [7] concerns L5178Y. As to the kind of experiment: Induction frequency for L5178Y cells was evaluated at dose 0.005 mg/mL in dark condition (expt-II). It counts as functional, Mus musculus. An outline of the steps: as §1
Series [8] concerns L5178Y. As to the kind of experiment: Mean value of mutation induction for L5178Y cells was evaluated at dose 0.005 mg/mL in dark condition (expt-II). It counts as functional, Mus musculus. An outline of the steps: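 L5178Y cells in suspension culture, gassed with 5% CO2 in air, shaken at 150 rpm, 37 °C. Cells at 3 × 10^6/mL were dosed for 20 h, unirradiated and without activating enzyme, then washed twice in Fop and grown 24 h more. TFT-resistant mutants came from 10^6 cells plated in three dishes of cloning medium with 0.1 mg/mL TFT, colonies counted at 10 days; frequency expressed ×10^6.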

Series [9] relates to L5178Y. The series can be described thus: Relative toxicity against mammalian L5178Y cells at dose 0.005 mg/mL in light condition (expt-II). It counts as functional, Mus musculus. An outline of the steps: as §2
In series [10] the test system is L5178Y. The series can be described thus: Induction frequency for L5178Y cells was evaluated at dose 0.005 mg/mL in light condition (expt-II). It counts as functional, Mus musculus. The method, boiled down: as §1
For series [11], the system named is L5178Y. As to the kind of experiment: Viability of L5178Y cells was evaluated at dose 0.005 mg/mL in light condition (expt-II). It counts as functional, Mus musculus. An outline of the steps: (§4)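 L5178Y cells were exposed for 20 h at 3 × 10^6 cells/mL. Light arms then received 6.5 min of Hg-lamp irradiation filtered to remove light below 340 nm. Cells were washed twice in Fischer's medium, grown a further 24 h and held at 3 × 10^5 cells/mL. For viability, 200 cells were plated in soft-agar cloning medium in triplicate dishes, and colonies were counted by an automated counter after 10 days.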

Series [12] deals with L5178Y. The series can be described thus: Mean value of mutation induction for L5178Y cells was evaluated at dose 0.005 mg/mL in light condition (expt-II). It counts as functional, Mus musculus. An outline of the steps: as §1
Series [13] is described as follows: Half-life was evaluated in water in the absence of light. It counts as ADME.
Series [14] deals with L5178Y. The series can be described thus: Mutation frequency for L5178Y cells was evaluated at dose 0.005 mg/mL in light condition (expt-II). It counts as functional, Mus musculus. The method, boiled down:
as §1

In series [15] the test system is L5178Y. The series can be described thus: Viability of L5178Y cells was evaluated at dose 0.005 mg/mL in dark condition (expt-II). It counts as functional, Mus musculus. An outline of the steps:
as §4

Series [16] deals with L5178Y. As to the kind of experiment: Relative mutation induction for L5178Y cells was evaluated at dose 0.005 mg/mL in light condition (expt-II). It counts as functional, Mus musculus. An outline of the steps: as §1

For the compound `COc1cc(NS(C)(=O)=O)ccc1Nc1c2ccccc2nc2ccccc12` [AMSACRINE], the Relative activity came out at 67 in [1] and 10 in [16]. In addition, the Relative toxicity in series [2] and in series [9] was 62 each time. Besides, the inhibition result in series [3] and in series [4] was “no activation” throughout. Also, the Mutation frequency in [5] was 577 10e6 F; in [14], 862 10e6 F. The figures for the half-life in series [6] and in [13] were 24 h and > 336 h, respectively. Also, the Induced frequency in series [7] is recorded as 439; in series [10], 733. Moreover, the values for the Mean value in series [8] and in series [12] were 57.7 and 53, respectively. Moreover, the Viability stood at 12.3 in series [11] and 20 in series [15].
